Columns and labels:
[1] = AUC in fasted healthy human at 400 mg administered as single dose suspension after 20 mins after consumption of high fat meal; assay type: ADME, organism-based; parameters: dose 400 mg; details: plasma
Outline: (§1)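 In a crossover of 12 healthy subjects, each took a single 400 mg oral suspension dose 5 min before, midway through (about 10 min into a 20-min meal), or 20 min after a high-fat meal of about 50 g fat. Plasma was drawn 0–168 h and measured by LC-MS/MS. Parameters are noncompartmental, with AUC to the last measurable time.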

[2] = Tmax in fasted healthy human at 400 mg BID, po administered as suspension for 7 days; assay type: ADME, organism-based; details: in vivo
Outline: (§2)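 Healthy volunteers given oral suspension (40 mg/ml) for 7 days, fasted or with nutritional supplement (Boost); four-way crossover, 14–21-day washout, nonfat snacks ≤800 cal/day allowed. On day 7 only the morning dose was given; plasma sampled predose to 168 h after it. LC-MS/MS (LLOQ 5.00 ng/ml). t1/2 = ln(2)/K from log-linear terminal slope; Tmax as median.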

[3] = Tmax in healthy human at 400 mg administered as single dose suspension coadministered with nutritional supplement and 10 mg metoclopramide; assay type: ADME, organism-based; details: in vivo
Outline: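 Single oral suspension dose with nutritional supplement, alone or with metoclopramide 10 mg orally three times daily on the day before and the day of dosing; three-way crossover, 7–10-day washout. EDTA plasma predose to 168 h, LC-MS/MS (LLOQ 5.00 ng/ml). t1/2 = ln(2)/K from terminal slope; Tmax median.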

[4] = Apparent total body clearance in healthy human at 400 mg administered as single dose suspension coadministered with nutritional supplement and 10 mg metoclopramide; assay type: ADME, organism-based; details: in vivo, po
Outline: (§3)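 A three-way crossover in 13 healthy subjects gave one 400 mg oral suspension dose with a nutritional supplement, either alone, with metoclopramide 10 mg orally three times daily on the day before and the day of dosing, or with a single 4 mg dose of loperamide. Plasma was taken 0–168 h for LC-MS/MS. Analysis was noncompartmental.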

[5] = Half life in healthy human at 200 mg QID, po administered as suspension for 7 days coadministered with nutritional supplement; assay type: ADME, organism-based; details: in vivo; outline: as §2
[6] = Half life in fasted healthy human at 400 mg administered as single dose suspension; assay type: ADME, organism-based; details: in vivo
Outline: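 Single oral suspension dose in fasting healthy volunteers, alone, with 12 oz ginger ale, after esomeprazole 40 mg once each morning days −2 to 1, or both; four-way crossover, 7–10-day washout. EDTA plasma 0–168 h. LC-MS/MS (LLOQ 5.00 ng/ml). t1/2 = ln(2)/K from terminal log-linear regression; Tmax median.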

[7] = Half life in fasted healthy human at 400 mg administered as single dose suspension 5 mins before consumption of high fat meal; assay type: ADME, organism-based; details: in vivo
Outline: (§4)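 Single oral suspension dose in healthy volunteers while fasting, 5 min before, midway through (about 10 min into a 20-min meal), or 20 min after a high-fat meal (approx 50 g fat); four-way crossover, 7–10-day washout. Plasma 0–168 h by LC-MS/MS (LLOQ 5.00 ng/ml). t1/2 = ln(2)/K; Tmax median.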

[8] = Half life in fasted healthy human at 400 mg administered as single dose suspension after consumption of high fat meal; assay type: ADME, organism-based; details: in vivo; outline: as §4
[9] = Apparent volume of distribution in fasted healthy human at 400 mg administered as single dose suspension; assay type: ADME, organism-based; details: in vivo, read-out: Vc/F
[10] = Apparent volume of distribution in healthy human at 400 mg administered as single dose suspension coadministered with nutritional supplement and 10 mg metoclopramide; assay type: ADME, organism-based; details: in vivo, po, read-out: Vc/F; outline: as §3
Homo sapiens [11] = assay: Toxicity in healthy human assessed as adverse events at 400 mg administered as single dose suspension after 20 mins after consumption of high fat meal; assay type: organism-based; details: in vivo
Outline: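 Healthy volunteers monitored for adverse events, vital signs, clinical laboratory values and 12-lead ECG. Adverse events tabulated by body system or organ class and severity and summarized by treatment across the crossover regimens.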

Homo sapiens [12] = assay: Toxicity in healthy human assessed as headache at 200 mg QID, po administered as suspension for 7 days; assay type: organism-based; details: in vivo, 168 h
Outline: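 Healthy volunteers (n = 12) took oral posaconazole suspension (40 mg/ml) for 7 days in a four-way randomized crossover with a 14- to 21-day washout. Subjects stayed fasted throughout, with nonfat snacks up to 800 cal/day allowed. Where given, Boost was taken with each dose. Safety covered adverse events, vital signs, clinical labs and 12-lead ECG, with AEs tabulated by body system and severity per treatment.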

Homo sapiens [13] = assay: Toxicity in healthy human assessed as fatigue at 400 mg administered as single dose suspension coadministered with nutritional supplement; assay type: organism-based; details: in vivo
Outline: (§5)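 Three-way randomized crossover in 13 healthy volunteers with a 7- to 10-day washout. Each period was one 400-mg oral posaconazole suspension dose with a nutritional supplement. Metoclopramide 10 mg was given orally three times daily on the day before and the day of dosing; loperamide was a single 4 mg. Safety was assessed from adverse events, tabulated by body system and severity per treatment.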

Homo sapiens [14] = assay: Toxicity in healthy human assessed as fatigue at 400 mg administered as single dose suspension coadministered with nutritional supplement and 10 mg metoclopramide; assay type: organism-based; details: in vivo; outline: as §5
[15] = Cmax in plasma in hematopoietic stem cell transplant recipient human with GVHD and diarrhea; assay type: ADME, organism-based
[16] = Cmax in plasma in hematopoietic stem cell transplant recipient human with GVHD; assay type: ADME, organism-based
[17] = Cmax in fasted healthy human plasma at 400 mg administered as single dose suspension coadministered with proton pump inhibitor; assay type: ADME, organism-based; parameters: dose 400 mg
Outline: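 This was a four-way crossover in 12 healthy subjects with 7–10 day washouts. Each took one fasting 400 mg oral suspension dose, with 12 oz ginger ale and/or esomeprazole 40 mg once each morning on days −2 to 1, with dosing on day 1. Plasma was sampled 0–168 h and measured by LC-MS/MS (LLOQ 5.00 ng/ml). Analysis was noncompartmental, with CL/F = dose/AUC_I and V/F = (CL/F)/K.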

[18] = Cmax in fasted healthy human plasma at 200 mg QID, po administered as suspension for 7 days; assay type: ADME, organism-based; parameters: dose 200 mg, route oral
Outline: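 Twelve healthy subjects took oral suspension for 7 days as 400 mg BID or 200 mg QID, either fasting or with a Boost-type nutritional supplement, in a crossover with 14–21 day washouts. Nonfat snacks of 800 cal/day or less were allowed. Plasma was sampled 0–168 h after the day-7 morning dose only and analysed by LC-MS/MS. AUC is AUC_τ, normalized to dose.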

[19] = Cmax in fasted healthy human plasma at 400 mg administered as single dose suspension after consumption of high fat meal; assay type: ADME, organism-based; parameters: dose 400 mg; outline: as §1

## CC[C@@H]([C@H](C)O)n1ncn(-c2ccc(N3CCN(c4ccc(OC[C@@H]5CO[C@@](Cn6cncn6)(c6ccc(F)cc6F)C5)cc4)CC3)cc2)c1=O [POSACONAZOLE]
[1]
  AUC at 20 min: 21000 ng·h/mL
[2]
  Tmax: 6 h
[3]
  Tmax: 5 h
[4]
  CL/F: 993 mL/min
[5]
  half-life: 27.8 h
[6]
  half-life: 24.5 h
[7]
  half-life: 23.9 h
[8]
  half-life: 22.6 h
[9]
  Vd/F: 3580 L
[10]
  Vd/F: 2280 L
Homo sapiens [11]
  Activity: 25%
Homo sapiens [12]
  Activity: 25%
Homo sapiens [13]
  Activity: 15%
Homo sapiens [14]
  Activity: 15%
[15]
  Cmax: 623 ng/mL
[16]
  Cmax: 1460 ng/mL
[17]
  Cmax: 76.7 ng/mL
[18]
  Cmax: 2300 ng/mL
[19]
  Cmax: 544 ng/mL

From ChEMBL document CHEMBL1671645, “Pharmacokinetics and absorption of posaconazole oral suspension under various gastric conditions in healthy volunteers” (Antimicrob Agents Chemother, 2009)
